Assay results pooled from the literature.
Target: Serine/threonine-protein kinase Nek2 (NEK2, Homo sapiens, UniProt P51955)
Sequence (P51955 1-445, as in one of the studies): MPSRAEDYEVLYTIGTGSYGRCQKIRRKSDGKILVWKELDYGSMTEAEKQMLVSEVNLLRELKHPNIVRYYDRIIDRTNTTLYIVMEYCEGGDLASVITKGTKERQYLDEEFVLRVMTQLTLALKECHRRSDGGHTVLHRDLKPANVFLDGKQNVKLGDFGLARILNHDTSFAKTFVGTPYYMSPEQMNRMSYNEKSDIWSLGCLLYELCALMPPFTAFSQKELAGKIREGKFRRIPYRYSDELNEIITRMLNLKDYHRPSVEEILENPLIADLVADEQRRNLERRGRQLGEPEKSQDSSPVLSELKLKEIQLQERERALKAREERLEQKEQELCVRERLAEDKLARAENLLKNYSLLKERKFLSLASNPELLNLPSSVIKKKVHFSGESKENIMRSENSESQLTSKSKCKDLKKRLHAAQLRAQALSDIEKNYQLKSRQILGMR

CN(C)c1nccc(-c2cnc3ncccn23)n1  remaining binding (binding; 1 µM): 93%
CNC(=O)[C@@H]1CC[C@@H](n2c(-c3ccc4cnccc4c3)nc3ccc(C(=O)NCc4cccc(C(N)=O)c4)cc32)C1  remaining binding (binding, competition with immobilised ligand; 1 µM): 97%
O=C(NCC1CCOCC1)c1n[nH]cc1NC(=O)c1c(F)cccc1F  remaining binding (binding, competition with immobilised ligand; 1 µM): 87%
C[C@H]1CCN(c2nccc(-c3cnn4ncccc34)n2)C1  remaining binding (binding; 1 µM): 90%
Cn1nc(C(F)(F)F)cc1-c1cnc(N2CCc3cc(S(=O)(=O)Nc4c(F)cc(Cl)cc4F)cc(N4CCCC4=O)c32)nc1  remaining binding (cell-free assay, competition with immobilised ligand; 1 µM): 100%
COc1ncc2cc3ccccc3nc2c1C#N  remaining binding (cell-free assay, competition with immobilised ligand; 5 µM): 85%
O=C(NCCCC1CCCCC1)c1ccc(CNC(=O)c2cnn(-c3ccccc3)c2C(F)(F)F)cc1  remaining binding (cell-free assay, competition with immobilised ligand; 0.1 µM): 100%
O=C(NCCCN1CCOCC1)c1ccc(Nc2ncc(Cl)c(-c3ccc(Cl)s3)n2)cc1  remaining binding (binding, competition with immobilised ligand; 1 µM): 75%
N[C@@H]1CCN(c2nccc(-c3cnn4ncccc34)n2)C1  remaining binding (binding; 1 µM): 100%
O=C(c1ccc(Nc2ncc(Cl)c(-c3cc4ccccc4s3)n2)cc1)N1CCC(N2CCCC2)CC1  remaining binding (binding, competition with immobilised ligand; 1 µM): 83%
CCN1CCN(Cc2ccc(C(=O)Nc3ccc(C)c(Oc4ccc5c(c4)CC(=O)N5)c3)cc2C(F)(F)F)CC1  remaining binding (binding, competition with immobilised ligand; 1 µM): 100%
CC1=C(C#N)C(c2ccc3c(c2)c(NC(=O)c2ccccc2C)nn3C)C(C#N)=C(C)N1  remaining binding (cell-free assay, competition with immobilised ligand; 1 µM): 100%
COc1ccnn2ncc(-c3ccnc(N(C)C)n3)c12  remaining binding (binding; 1 µM): 92%
O=C(Nc1cccnn1)N1CC(C/C=C/c2cncc(Oc3ccc(C(F)(F)F)cn3)n2)C1  remaining binding (cell-free assay, competition with immobilised ligand; 1 µM): 100%
C[C@@H](c1ccc(-n2cnc3c(N)ncnc32)cc1)N1CCc2nn(C)c(Cc3ccccc3)c2C1=O  remaining binding (binding, competition with immobilised ligand; 0.1 µM): 89%
CN(c1nccc(-c2cnn3ncccc23)n1)C1CC1  remaining binding (binding; 1 µM): 100%
CCCCN(CCCC)C(=O)CN1C[C@@H](c2cc(OC)c3c(c2)OCO3)[C@H](C(=O)O)[C@H]1CC(C)(C)CCC  remaining binding (cell-free assay, competition with immobilised ligand; 1 µM): 98.7%
c1cnn2ncc(-c3ccnc(N4CCC45COC5)n3)c2c1  remaining binding (binding; 1 µM): 95%
CNC(=O)Nc1ccc2c(c1)[C@@]1(CC2)OC(=O)N(CC(=O)N(Cc2ccc(F)cc2)[C@@H](C)C(F)(F)F)C1=O  remaining binding (cell-free assay, competition with immobilised ligand; 1 µM): 100%
FC(F)(F)Oc1cccc(-c2cnc3ccc(-c4ccncc4)nn23)c1  remaining binding (cell-free assay, competition with immobilised ligand; 5 µM): 74%
